The results in this text go back to ChEMBL document CHEMBL4610098, “Isolation and Synthesis of Veranamine, an Antidepressant Lead from the Marine Sponge Verongula rigida” (J Nat Prod, 2020).

Active and inactive are the calls of the source. No cut-off for these calls is given here.

Series [1] has as its target Alpha-2A adrenergic receptor (Homo sapiens, UniProt P08913). The series is described as follows: Binding affinity to adrenoceptor alpha 2A (unknown origin).
The target in series [2] is Alpha-2B adrenergic receptor (Homo sapiens, UniProt P18089). The series is described as follows: Binding affinity to adrenoceptor alpha 2B (unknown origin).
Series [3] deals with D(4) dopamine receptor (Homo sapiens, UniProt P21917). The series can be described thus: Binding affinity to dopamine D4 receptor (unknown origin).
Sequence of D(4) dopamine receptor (P21917 whole entry): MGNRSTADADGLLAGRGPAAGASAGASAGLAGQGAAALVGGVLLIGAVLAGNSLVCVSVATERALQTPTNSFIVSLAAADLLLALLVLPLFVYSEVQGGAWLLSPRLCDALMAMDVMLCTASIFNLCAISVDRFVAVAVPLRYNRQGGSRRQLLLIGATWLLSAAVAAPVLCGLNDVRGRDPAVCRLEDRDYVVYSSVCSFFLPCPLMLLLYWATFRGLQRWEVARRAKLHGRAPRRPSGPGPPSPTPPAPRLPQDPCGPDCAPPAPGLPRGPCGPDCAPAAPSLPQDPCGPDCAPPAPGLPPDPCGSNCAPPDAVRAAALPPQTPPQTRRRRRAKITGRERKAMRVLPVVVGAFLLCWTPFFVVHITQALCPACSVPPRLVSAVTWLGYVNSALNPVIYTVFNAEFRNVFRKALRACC
In series [4] the target is Histamine H4 receptor (Homo sapiens, UniProt Q9H3N8). The series is described as follows: Binding affinity to histamine H4 receptor (unknown origin).
Sequence of Histamine H4 receptor (Q9H3N8 whole entry): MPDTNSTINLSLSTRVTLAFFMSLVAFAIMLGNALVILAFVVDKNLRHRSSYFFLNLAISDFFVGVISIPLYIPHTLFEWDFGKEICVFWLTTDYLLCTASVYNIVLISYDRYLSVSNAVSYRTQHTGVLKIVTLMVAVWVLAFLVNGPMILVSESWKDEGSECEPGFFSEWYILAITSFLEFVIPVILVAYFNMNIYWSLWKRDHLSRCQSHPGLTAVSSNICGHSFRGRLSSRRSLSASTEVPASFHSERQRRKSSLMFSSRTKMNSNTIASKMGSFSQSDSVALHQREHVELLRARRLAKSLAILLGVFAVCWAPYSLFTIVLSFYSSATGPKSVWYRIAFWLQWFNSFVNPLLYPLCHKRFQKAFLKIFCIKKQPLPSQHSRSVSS
In series [5] the target is Alpha-2C adrenergic receptor (Homo sapiens, UniProt P18825). The series is described as follows: Binding affinity to adrenoceptor alpha 2C (unknown origin).
Sequence of Alpha-2C adrenergic receptor (P18825 whole entry): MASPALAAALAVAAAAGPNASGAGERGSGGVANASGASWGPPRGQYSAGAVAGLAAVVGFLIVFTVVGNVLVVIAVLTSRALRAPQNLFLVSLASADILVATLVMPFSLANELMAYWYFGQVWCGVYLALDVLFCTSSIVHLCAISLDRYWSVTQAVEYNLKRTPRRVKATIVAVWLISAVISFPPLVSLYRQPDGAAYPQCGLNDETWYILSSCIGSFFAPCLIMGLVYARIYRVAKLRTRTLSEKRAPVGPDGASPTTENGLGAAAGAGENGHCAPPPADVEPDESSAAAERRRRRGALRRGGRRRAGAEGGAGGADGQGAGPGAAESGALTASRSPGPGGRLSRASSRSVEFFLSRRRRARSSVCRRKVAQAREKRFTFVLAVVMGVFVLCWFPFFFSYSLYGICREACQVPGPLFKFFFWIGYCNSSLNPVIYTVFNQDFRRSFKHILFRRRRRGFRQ
In series [6] the target is Muscarinic acetylcholine receptor M5 (Homo sapiens, UniProt P08912). The series can be described thus: Binding affinity to muscarinic acetylcholine receptor M5 (unknown origin).
Sequence of Muscarinic acetylcholine receptor M5 (P08912 whole entry): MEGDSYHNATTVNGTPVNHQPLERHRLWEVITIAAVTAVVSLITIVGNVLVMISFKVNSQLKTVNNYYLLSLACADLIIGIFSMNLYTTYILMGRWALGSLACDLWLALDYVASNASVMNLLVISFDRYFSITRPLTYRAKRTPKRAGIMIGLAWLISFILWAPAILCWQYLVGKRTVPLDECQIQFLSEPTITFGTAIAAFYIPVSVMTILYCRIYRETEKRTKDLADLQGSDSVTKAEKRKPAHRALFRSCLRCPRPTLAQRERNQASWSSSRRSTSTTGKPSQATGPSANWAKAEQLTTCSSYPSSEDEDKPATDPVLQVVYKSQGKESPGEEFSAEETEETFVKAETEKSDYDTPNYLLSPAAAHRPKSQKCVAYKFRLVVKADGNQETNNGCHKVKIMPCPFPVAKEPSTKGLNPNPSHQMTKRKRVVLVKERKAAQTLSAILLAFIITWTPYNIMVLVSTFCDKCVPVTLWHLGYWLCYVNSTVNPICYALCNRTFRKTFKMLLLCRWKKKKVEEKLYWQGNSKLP
Series [7] concerns the target 5-hydroxytryptamine receptor 2A (Homo sapiens, UniProt P28223). The series can be described thus: Binding affinity to 5HT2A receptor (unknown origin).
Series [8] deals with D(1A) dopamine receptor (Homo sapiens, UniProt P21728). The series is described as follows: Binding affinity to dopamine D1 receptor (unknown origin).
Series [9] deals with 5-hydroxytryptamine receptor 2C (Homo sapiens, UniProt P28335). The series is described as follows: Binding affinity to 5HT2C receptor (unknown origin).
Series [10] addresses D(3) dopamine receptor (Homo sapiens, UniProt P35462). The series is described as follows: Binding affinity to dopamine D3 receptor (unknown origin).
Series [11] concerns the target Sigma intracellular receptor 2 (Homo sapiens, UniProt Q5BJF2). The series is described as follows: Binding affinity to sigma2 receptor (unknown origin).
In series [12] the target is Sigma non-opioid intracellular receptor 1 (Homo sapiens, UniProt Q99720). The series can be described thus: Binding affinity to sigma1 receptor (unknown origin).
Sequence of Sigma non-opioid intracellular receptor 1 (Q99720 whole entry): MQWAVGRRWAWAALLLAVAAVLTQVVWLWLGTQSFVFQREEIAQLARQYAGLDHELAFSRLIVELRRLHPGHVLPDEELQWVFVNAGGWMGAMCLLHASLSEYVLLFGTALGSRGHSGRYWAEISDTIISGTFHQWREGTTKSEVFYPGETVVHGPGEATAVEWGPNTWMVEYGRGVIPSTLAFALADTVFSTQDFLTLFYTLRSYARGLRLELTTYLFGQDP
Series [13] deals with Mu-type opioid receptor (Homo sapiens, UniProt P35372). The series can be described thus: Binding affinity to MOR (unknown origin).
The target in series [14] is Histamine H1 receptor (Homo sapiens, UniProt P35367). The series is described as follows: Binding affinity to histamine H1 receptor (unknown origin).
The target in series [15] is Alpha-1B adrenergic receptor (Homo sapiens, UniProt P35368). The series can be described thus: Binding affinity to adrenoceptor alpha 1B (unknown origin).
Sequence of Alpha-1B adrenergic receptor (P35368 whole entry): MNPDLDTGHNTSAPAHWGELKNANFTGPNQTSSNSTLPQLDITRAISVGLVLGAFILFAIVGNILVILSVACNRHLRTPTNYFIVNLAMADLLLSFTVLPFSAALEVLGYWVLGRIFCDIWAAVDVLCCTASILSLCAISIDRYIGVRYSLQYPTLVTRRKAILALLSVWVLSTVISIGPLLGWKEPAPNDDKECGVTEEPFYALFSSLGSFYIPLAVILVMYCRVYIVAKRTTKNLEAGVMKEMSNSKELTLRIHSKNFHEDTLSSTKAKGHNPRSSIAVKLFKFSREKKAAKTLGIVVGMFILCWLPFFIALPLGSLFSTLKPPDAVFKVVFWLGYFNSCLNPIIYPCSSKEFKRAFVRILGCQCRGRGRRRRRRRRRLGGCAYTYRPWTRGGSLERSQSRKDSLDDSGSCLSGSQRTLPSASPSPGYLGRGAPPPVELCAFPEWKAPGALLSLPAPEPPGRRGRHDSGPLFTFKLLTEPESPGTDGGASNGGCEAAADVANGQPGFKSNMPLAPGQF
Series [16] concerns the target Delta-type opioid receptor (Homo sapiens, UniProt P41143). The series is described as follows: Binding affinity to DOR (unknown origin).
Series [17] addresses D(1B) dopamine receptor (Homo sapiens, UniProt P21918). The series can be described thus: Binding affinity to dopamine D5 receptor (unknown origin).
For series [18], the target named is Sodium-dependent dopamine transporter (Homo sapiens, UniProt Q01959). The series is described as follows: Binding affinity to DAT (unknown origin).
For series [19], the target named is 5-hydroxytryptamine receptor 3A (Homo sapiens, UniProt P46098). The series can be described thus: Binding affinity to 5HT3 receptor (unknown origin).
Series [20] has as its target 5-hydroxytryptamine receptor 1B (Homo sapiens, UniProt P28222). The series can be described thus: Binding affinity to 5HT1B receptor (unknown origin).
Series [21] addresses 5-hydroxytryptamine receptor 6 (Homo sapiens, UniProt P50406). The series is described as follows: Binding affinity to 5HT6 receptor (unknown origin).
In series [22] the target is T1, 5-hydroxytryptamine receptor 7 (Homo sapiens, UniProt P34969). The series is described as follows: Binding affinity to 5HT7 receptor (unknown origin).
T1 sequence (P34969 whole entry): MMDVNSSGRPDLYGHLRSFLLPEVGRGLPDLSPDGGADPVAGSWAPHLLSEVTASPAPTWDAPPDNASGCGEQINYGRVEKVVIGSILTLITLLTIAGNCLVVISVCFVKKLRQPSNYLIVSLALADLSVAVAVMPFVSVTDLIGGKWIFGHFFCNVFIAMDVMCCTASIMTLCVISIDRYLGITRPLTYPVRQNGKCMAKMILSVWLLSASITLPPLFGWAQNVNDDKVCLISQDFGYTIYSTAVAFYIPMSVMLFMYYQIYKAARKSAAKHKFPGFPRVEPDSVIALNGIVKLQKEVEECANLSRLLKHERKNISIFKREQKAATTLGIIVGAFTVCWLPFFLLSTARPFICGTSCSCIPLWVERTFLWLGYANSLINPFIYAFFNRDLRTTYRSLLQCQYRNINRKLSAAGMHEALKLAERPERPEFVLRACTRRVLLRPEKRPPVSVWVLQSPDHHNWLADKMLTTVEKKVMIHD
Series [23] has as its target Beta-1 adrenergic receptor (Homo sapiens, UniProt P08588). The series is described as follows: Binding affinity to beta1 adrenoceptor (unknown origin).
Series [24] has as its target 5-hydroxytryptamine receptor 5A (Homo sapiens, UniProt P47898). The series can be described thus: Binding affinity to 5HT5A receptor (unknown origin).
Series [25] has as its target 5-hydroxytryptamine receptor 1D (Homo sapiens, UniProt P28221). The series is described as follows: Binding affinity to 5HT1D receptor (unknown origin).
Series [26] addresses Muscarinic acetylcholine receptor M3 (Homo sapiens, UniProt P20309). The series can be described thus: Binding affinity to muscarinic acetylcholine receptor M3 (unknown origin).
Series [27] deals with Alpha-1A adrenergic receptor (Homo sapiens, UniProt P35348). The series is described as follows: Binding affinity to adrenoceptor alpha 1A (unknown origin).
Sequence of Alpha-1A adrenergic receptor (P35348 whole entry): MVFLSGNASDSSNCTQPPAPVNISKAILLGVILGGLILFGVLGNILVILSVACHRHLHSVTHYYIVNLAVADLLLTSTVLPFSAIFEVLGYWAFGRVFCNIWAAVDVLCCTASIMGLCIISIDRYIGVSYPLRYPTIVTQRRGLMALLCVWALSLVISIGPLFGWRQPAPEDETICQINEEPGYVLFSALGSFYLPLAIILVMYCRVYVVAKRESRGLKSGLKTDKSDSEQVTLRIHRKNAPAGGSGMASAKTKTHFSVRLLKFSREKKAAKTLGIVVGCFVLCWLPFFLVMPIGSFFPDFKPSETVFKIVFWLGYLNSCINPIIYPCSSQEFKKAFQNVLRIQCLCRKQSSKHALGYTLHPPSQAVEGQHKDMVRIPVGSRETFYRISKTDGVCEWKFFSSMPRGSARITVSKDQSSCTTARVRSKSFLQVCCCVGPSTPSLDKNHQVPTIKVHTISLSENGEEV
The target of series [28] is Sodium-dependent noradrenaline transporter (Homo sapiens, UniProt P23975). The series can be described thus: Binding affinity to NET (unknown origin).
Series [29] deals with Histamine H2 receptor (Homo sapiens, UniProt P25021). The series can be described thus: Binding affinity to histamine H2 receptor (unknown origin).
Sequence of Histamine H2 receptor (P25021 whole entry): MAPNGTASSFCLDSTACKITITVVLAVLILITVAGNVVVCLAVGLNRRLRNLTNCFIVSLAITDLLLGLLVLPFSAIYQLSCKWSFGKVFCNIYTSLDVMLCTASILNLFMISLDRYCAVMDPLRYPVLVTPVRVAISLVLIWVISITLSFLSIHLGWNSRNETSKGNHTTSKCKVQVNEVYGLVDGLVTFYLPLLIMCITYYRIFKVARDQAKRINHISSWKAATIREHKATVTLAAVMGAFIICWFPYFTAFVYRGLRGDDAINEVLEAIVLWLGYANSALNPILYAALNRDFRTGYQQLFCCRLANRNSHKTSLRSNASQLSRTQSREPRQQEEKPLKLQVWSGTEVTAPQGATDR
The target of series [30] is Muscarinic acetylcholine receptor M2 (Homo sapiens, UniProt P08172). The series is described as follows: Binding affinity to muscarinic acetylcholine receptor M2 (unknown origin).
The target of series [31] is 5-hydroxytryptamine receptor 1E (Homo sapiens, UniProt P28566). The series is described as follows: Binding affinity to 5HT1E receptor (unknown origin).
Series [32] in a line: Effect on locomotor activity in Swiss Webster (Harlan) mouse at 20 mg/kg, ip after 30 mins by automated activity monitoring system based assay. The class given is ADME, organism-based. As to conditions: in vivo, 0.5 h. Summed up: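 Mice in groups of five, 12 h light/dark, randomized (n = 6–10/group), dosed i.p. in saline, 10% ethanol or 10% ethanol/1% DMSO vehicle, desipramine 20 mg/kg reference. Each mouse put in Plexiglas enclosure right after injection; photobeam interruptions recorded for 30 min, with counts from the last 10 min quantified and analyzed.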

For series [33], the target named is Muscarinic acetylcholine receptor M1 (Homo sapiens, UniProt P11229). The series is described as follows: Binding affinity to muscarinic acetylcholine receptor M1 (unknown origin).
Sequence of Muscarinic acetylcholine receptor M1 (P11229 whole entry): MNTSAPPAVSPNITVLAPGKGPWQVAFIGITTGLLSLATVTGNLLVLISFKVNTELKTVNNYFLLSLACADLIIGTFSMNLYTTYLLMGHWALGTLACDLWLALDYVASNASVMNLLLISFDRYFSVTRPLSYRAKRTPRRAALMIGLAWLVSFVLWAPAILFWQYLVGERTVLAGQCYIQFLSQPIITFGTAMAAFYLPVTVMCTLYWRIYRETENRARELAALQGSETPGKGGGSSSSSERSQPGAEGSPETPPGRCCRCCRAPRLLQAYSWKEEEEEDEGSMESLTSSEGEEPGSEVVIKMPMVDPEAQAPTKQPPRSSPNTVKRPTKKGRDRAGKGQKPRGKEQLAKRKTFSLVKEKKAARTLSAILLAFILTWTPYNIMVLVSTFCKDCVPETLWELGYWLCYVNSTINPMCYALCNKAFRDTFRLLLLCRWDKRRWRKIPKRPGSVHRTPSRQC
Series [34] deals with D(2) dopamine receptor (Homo sapiens, UniProt P14416). The series is described as follows: Binding affinity to dopamine D2 receptor (unknown origin).
The target of series [35] is 5-hydroxytryptamine receptor 2B (Homo sapiens, UniProt P41595). The series can be described thus: Binding affinity to 5HT2B receptor (unknown origin).
The target of series [36] is Histamine H3 receptor (Homo sapiens, UniProt Q9Y5N1). The series can be described thus: Binding affinity to histamine H3 receptor (unknown origin).
Series [37] has as its target Muscarinic acetylcholine receptor M4 (Homo sapiens, UniProt P08173). The series is described as follows: Binding affinity to muscarinic acetylcholine receptor M4 (unknown origin).
For series [38], the target named is 5-hydroxytryptamine receptor 1A (Homo sapiens, UniProt P08908). The series can be described thus: Binding affinity to 5HT1A receptor (unknown origin).
Series [39] addresses Sodium-dependent serotonin transporter (Homo sapiens, UniProt P31645). The series is described as follows: Binding affinity to SERT (unknown origin).
Series [40] deals with Mus musculus. The series is described as follows: Antidepressant activity in Swiss Webster (Harlan) mouse assessed as decrease in immobility time at 20 mg/kg, ip after 30 mins by forced swim test. It is filed as functional, organism-based. In outline:
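Mice housed five per cage on 12 h light/dark cycle, randomized (n = 6–10/group), given i.p. dose in saline, 10% ethanol or 10% ethanol/1% DMSO vehicle; desipramine 20 mg/kg as reference. Directly after 30 min locomotor session, each mouse placed in water-filled cylinder (8 cm depth, 25 °C), videotaped 6 min; immobility over final 4 min timed by three observers, averaged.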

Series [41] has as its target Kappa-type opioid receptor (Homo sapiens, UniProt P41145). The series is described as follows: Binding affinity to KOR (unknown origin).
Series [42] addresses T1, 5-hydroxytryptamine receptor 7. The series can be described thus: Binding affinity to 5HT7A receptor (unknown origin).

The Ki is a dissociation constant, usually derived from enzyme kinetics or from competition with a known ligand.

Sequence of 5-hydroxytryptamine receptor 1B (P28222 whole entry): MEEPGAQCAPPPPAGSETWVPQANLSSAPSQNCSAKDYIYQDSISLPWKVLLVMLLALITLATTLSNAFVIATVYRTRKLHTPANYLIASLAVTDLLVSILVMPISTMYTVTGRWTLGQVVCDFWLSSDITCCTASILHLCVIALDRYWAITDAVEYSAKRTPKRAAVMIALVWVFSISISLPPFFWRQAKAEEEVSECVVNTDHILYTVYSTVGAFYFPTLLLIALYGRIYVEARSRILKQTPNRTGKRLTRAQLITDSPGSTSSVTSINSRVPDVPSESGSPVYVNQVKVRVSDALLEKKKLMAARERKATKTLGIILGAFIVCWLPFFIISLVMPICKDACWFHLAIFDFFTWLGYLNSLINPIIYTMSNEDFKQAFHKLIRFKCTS
Sequence of Sigma intracellular receptor 2 (Q5BJF2 whole entry): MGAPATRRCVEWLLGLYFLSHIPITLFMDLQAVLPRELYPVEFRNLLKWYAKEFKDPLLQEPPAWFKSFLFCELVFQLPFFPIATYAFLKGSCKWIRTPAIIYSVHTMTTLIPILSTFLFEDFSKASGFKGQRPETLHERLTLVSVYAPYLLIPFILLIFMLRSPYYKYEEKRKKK

`Cc1nccc2c1C(C)(C)Nc1cc(Br)ccc1-2`: the Ki in series [1], in [2], in [3], in [4], in series [5] and in series [6] was over 10 µM each time. In addition, the inhibitory constant (Ki) in series [7] is over 10 µM; in series [8] it was over 10 µM; in series [9], over 10 µM; in series [10] it was over 10 µM; in [11], over 10 µM; in series [12] it was 560 nM. The inhibition constant (Ki) in [13], in series [14], in series [15], in [16], in [17] and in series [18] was over 10 µM in each case. Besides, the Ki in [19], in series [20], in [21], in series [22], in [23] and in [24] was over 10 µM throughout. In addition, the Ki in series [25], in series [26], in [27], in series [28], in [29] and in series [30] was over 10 µM each time. Further, the inhibition constant Ki in [31] is over 10 µM; in [33] it was over 10 µM; in [34] it was over 10 µM; in series [35], 390 nM; in series [36], over 10 µM; in series [37], over 10 µM. Also, the inhibition constant Ki in series [38], in series [39], in series [41] and in series [42] was over 10 µM each time. In addition, the Activity entry in series [32] is listed as “Non-Toxic”. The result in [40] was Active.
For the molecule `CNCCCN1c2ccccc2CCc2ccccc21`, in [40], the outcome was Active.
